According to ChEMBL document CHEMBL1154031, “Glycolipid ester-type heterodimers from Ipomoea tyrianthina and their pharmacological activity” (Bioorg Med Chem Lett, 2009):
Values after ≈ are worked out from the molar mass of the structure shown. Active and inactive are the calls of the source. No cut-off for these calls is given here.

Key:
Brain [1] = assay: Increase in GABA release in mouse cortical brain slice at 20 ug/mL upto 180 seconds; assay type: functional, tissue-based
How it was run: (§1)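 Anterior cortex slices (250-300 um) cut by hand after decapitation, held at 4 °C in oxygenated modified Krebs-Ringer (pH 7.4) with amino-oxyacetic acid 10.0 uM, then 10 min in basal medium at 37 °C. Compound at a final 20.0 ug/mL; aliquots sampled at 0.5-3.0 min. GABA and glutamate measured by HPLC after O-phthaldialdehyde derivatization and expressed per mg slice protein. Untreated control; mean ± SEM, 3 independent experiments.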

Aorta [2] = assay: Vasorelaxation activity in Wistar rat endothelium-intact thoracic aortic ring assessed as inhibition of noradrenaline-induced contraction; assay type: functional, tissue-based
How it was run: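 Thoracic aortic rings (3-5 mm) with endothelium intact, held at 3 g tension in Krebs solution at 37 °C, pH 7.4, gassed O2/CO2 19:1. Isometric tension recorded. Rings precontracted with noradrenaline 0.3 uM, then given cumulative concentrations. Relaxation taken from tone before and after addition. Vehicle and positive control run in parallel.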

Aorta [3] = assay: Vasorelaxation activity in Wistar rat endothelium-removed thoracic aortic ring assessed as inhibition of noradrenaline-induced contraction; assay type: functional, tissue-based
How it was run: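 Endothelium removed from the rings, confirmed by absence of relaxation to carbachol 1 uM. Rings held at 3 g in oxygenated Krebs (37 °C, pH 7.4) and precontracted with noradrenaline 0.3 uM. Cumulative concentration-response curves recorded isometrically. Relaxation calculated by comparing tone before and after compound addition.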

Brain [4] = assay: Increase in GABA release in mouse cortical brain slice at 20 ug/mL after 30 seconds; assay type: functional, tissue-based; how it was run: as §1
Brain [5] = assay: Increase in glutamic acid release in mouse cortical brain slice assessed per mg of protein at 20 ug/mL upto 180 seconds; assay type: functional; how it was run: as §1
[6] = tested on: Mycobacterium tuberculosis; assay: Antimycobacterial activity against Mycobacterium tuberculosis by microplate blue alamar assay; assay type: functional
How it was run: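 Modified microplate Alamar Blue assay (MABA) against M. tuberculosis. Pure compounds tested over 100.00 to 3.13 µg/mL. Activity recorded as the minimal inhibitory concentration (MIC).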

| Structure (SMILES) | Activity (Brain [1]) | Emax (Aorta [2]) | IC50 (Aorta [2]) | Activity (Aorta [3]) | Activity (Brain [4]) | Activity (Brain [5]) | MIC [6] |
| --- | --- | --- | --- | --- | --- | --- | --- |
| CCCCCC1CCCCCCCCCC(=O)O[C@@H]2[C@@H](O[C@@H]3O[C@@H](C)[C@H](OC(=O)CCCCCCCCC[C@@H](CCCCC)O[C@@H]4O[C@H](C)[C@@H](O)[C@H](O)[C@H]4O[C@@H]4O[C@H](CO)[C@@H](O)[C@H](O)[C@H]4O[C@@H]4O[C@@H](C)[C@H](O[C@@H]5O[C@H](C)[C@@H](OC(=O)C(C)CC)[C@H](O)[C@H]5O)C(O)C4OC(=O)C(C)C(C)O)[C@@H](O)[C@@H]3O)[C@H](C)O[C@@H](O[C@H]3[C@H](O[C@H]4[C@H](O1)O[C@H](C)[C@@H](O)[C@@H]4O)O[C@H](COC(=O)C(C)C(C)O)[C@@H](O)[C@@H]3O)[C@@H]2OC(=O)C(C)C(C)O (stereo partly drawn) [TYRIANTHIN A] | Active | 81.8% | 240 nM | inactive | Active | 100 pmol | 100 µg/mL (≈ 47.7 µM) |
| CCCCCC1CCCCCCCCCC(=O)O[C@@H]2[C@@H](O[C@@H]3O[C@@H](C)[C@H](OC(=O)CCCCCCCCC[C@@H](CCCCC)O[C@@H]4O[C@H](C)[C@@H](O)[C@H](O)[C@H]4O[C@@H]4O[C@H](CO)[C@@H](O)[C@H](O)[C@H]4O[C@@H]4O[C@@H](C)[C@H](O[C@@H]5O[C@H](C)[C@@H](O)[C@H](O)[C@H]5O)C(O)C4OC(=O)CCC)[C@@H](O)[C@@H]3O)[C@H](C)O[C@@H](O[C@H]3[C@H](O[C@H]4[C@H](O1)O[C@H](C)[C@@H](O)[C@@H]4O)O[C@H](COC(=O)C(C)C(C)O)[C@@H](O)[C@@H]3O)[C@@H]2OC(=O)C(C)C(C)O (stereo partly drawn) [TYRIANTHIN B] | inactive |  | 140 nM | inactive | Active | 180 pmol | 100 µg/mL (≈ 50.5 µM) |
